Test results published in paper PMC5357090 (Saudi Pharmaceutical Journal : SPJ, 2016).
Read-outs that look alike come from different tables or passages of the source.

Columns and labels:
HeLa = assay: In vitro anticancer activity, MTT assay, HeLa; type: cell-based, human; settings: for IC50: Homo sapiens, HeLa, 48 h; for anticancer activity against HeLa cells (in words): MTT, 48 h exposure, compared with the standard cisplatin
Outline: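 HeLa cells came from NCCS and were kept in MEM with 10% FBS at 37 °C and 5% CO2. Cells were seeded at 10,000/well in 5% FBS medium and left 24 h to attach. DMSO solutions were diluted in serum-free medium to 6.25–100 µM (five concentrations) and applied for 48 h, in triplicate. MTT was added for 4 h at 37 °C, formazan dissolved in DMSO, and A570 read. % inhibition was taken against untreated control. IC50 came from nonlinear regression against log concentration.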

α-amylase = assay: α-Amylase assay; type: biochemical; settings: compared to the standard acarbose; 50-1000 μm
Outline: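 α-Amylase was used at 0.1 mg/mL in PBS (0.02 mol/L, pH 6.8). Enzyme was preincubated with the test solution at 37 °C for 5 min. The reaction was started with 1.0% (w/v) starch. It was stopped with DNS reagent (1% dinitrosalicylic acid, 0.05% Na2SO3, 1% NaOH), then heated at 100 °C for 5 min and cooled to room temperature. Absorbance was read at 540 nm.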

MCF-7 = assay: In vitro anticancer activity, MTT assay, MCF-7; type: cell-based; settings: for IC50: Homo sapiens, MCF7, 48 h, read-out: IC50 MCF-7; for anticancer activity against MCF-7 cells (in words): MTT, 48 h exposure, compared with the standard cisplatin
[1] = read-out: IC50 values, range over MCF-7 and HeLa cells

Row | SMILES | IC50 (HeLa; read-out: IC50 HeLa) | anticancer activity against HeLa cells (in words) (HeLa) | inhibitory activity against α-amylase (in words) (α-amylase) | IC50 (MCF-7) | anticancer activity against MCF-7 cells (in words) (MCF-7) | IC50 (HeLa; [1])
1 | O=C(Nc1ccc(F)cc1)Nc1cccc(-c2nnc(C3CCCCC3)o2)c1 [Compound 6a, 1-[3-(5-Cyclohexyl-[1,3,4]oxadiazol-2-yl)-phenyl]-3-(4-fluoro-phenyl)-urea] | 79.7 µM | good activity | moderate activities | 81.6 µM | good activity | 
2 | Cc1ccc(NC(=O)Nc2cccc(-c3nnc(C4CCCCC4)o3)c2)cc1 [Compound 6b, 1-[3-(5-Cyclohexyl-[1,3,4]oxadiazol-2-yl)-phenyl]-3-p-tolyl-urea] | 30.4 µM | significant activity | moderate activities | 23.5 µM | significant activity | 23.5 to 45.6 µM
3 | COc1cccc(NC(=O)Nc2cccc(-c3nnc(C4CCCCC4)o3)c2)c1 [Compound 6c, 1-[3-(5-Cyclohexyl-[1,3,4]oxadiazol-2-yl)-phenyl]-3-(3-methoxy-phenyl)-urea] | 45.6 µM | significant activity |  | 28.6 µM | significant activity | 23.5 to 45.6 µM
4 | O=C(Nc1cccc(-c2nnc(C3CCCCC3)o2)c1)c1ccc(Cl)cc1 [Compound 7a, 4-Chloro-N-[3-(5-cyclohexyl-[1,3,4]oxadiazol-2-yl)-phenyl]-benzamide] | ≥ 100 µM |  |  | ≥ 100 µM |  | 
5 | Cc1ccc(C(=O)Nc2cccc(-c3nnc(C4CCCCC4)o3)c2)cc1 [Compound 7b, N-[3-(5-Cyclohexyl-[1,3,4]oxadiazol-2-yl)-phenyl]-4-methyl-benzamide] | ≥ 100 µM |  |  | ≥ 100 µM |  | 
6 | O=C(Cc1ccccc1F)Nc1cccc(-c2nnc(C3CCCCC3)o2)c1 [Compound 7c, N-[3-(5-Cyclohexyl-[1,3,4]oxadiazol-2-yl)-phenyl]-2-(2-fluoro-phenyl)acetamide] | 80.1 µM | good activity |  | 78.3 µM | good activity | 
7 | O=C(Nc1cccc(-c2nnc(C3CCCCC3)o2)c1)c1cc(F)cc(F)c1 [Compound 7d, N-[3-(5-Cyclohexyl-[1,3,4]oxadiazol-2-yl)-phenyl]-3,5-difluoro-benzamide] | 58.8 µM | good activity | moderate activities | 62.4 µM | good activity | 
8 | O=C(Nc1cccc(-c2nnc(C3CCCCC3)o2)c1)c1cnccn1 [Compound 7e, Pyrazine-2-carboxylic acid [3-(5-cyclohexyl-[1,3,4]oxadiazol-2-yl)-phenyl]-amide] | ≥ 100 µM |  | moderate activities | ≥ 100 µM |  | 
9 | O=C(Cc1c[nH]c2ccccc12)Nc1cccc(-c2nnc(C3CCCCC3)o2)c1 [Compound 7f, N-[3-(5-Cyclohexyl-[1,3,4]oxadiazol-2-yl)-phenyl]-2-(1H-indol-3-yl)-acetamide] | 100 µM |  | better than all other compounds | ≥ 100 µM |  | 
10 | O=C(Nc1cccc(-c2nnc(C3CCCCC3)o2)c1)C1CCCC1 [Compound 7g, Cyclopentane carboxylic acid [3-(5-cyclohexyl-[1,3,4]oxadiazol-2-yl)-phenyl]-amide] | ≥ 100 µM |  | moderate activities | ≥ 100 µM |  | 
11 | O=C(Nc1cccc(-c2nnc(C3CCCCC3)o2)c1)c1ccco1 [Compound 7h, Furan-2-carboxylic acid [3-(5-cyclohexyl-[1,3,4]oxadiazol-2-yl)-phenyl]-amide] | ≥ 100 µM |  |  | ≥ 100 µM |  | 
12 | O=C(C=Cc1ccco1)Nc1cccc(-c2nnc(C3CCCCC3)o2)c1 [Compound 7i, N-[3-(5-Cyclohexyl-[1,3,4]oxadiazol-2-yl)-phenyl]-3-furan-2-yl-acrylamide] | ≥ 100 µM |  |  | ≥ 100 µM |  | 
13 | Cc1ccc(S(=O)(=O)Nc2cccc(-c3nnc(C4CCCCC4)o3)c2)cc1 [Compound 8a, N-[3-(5-Cyclohexyl-[1,3,4]oxadiazol-2-yl)-phenyl]-4-methyl-benzenesulphonamide] | ≥ 100 µM |  |  | ≥ 100 µM |  | 
14 | CC(C)(C)c1ccc(S(=O)(=O)Nc2cccc(-c3nnc(C4CCCCC4)o3)c2)cc1 [Compound 8b, 4-tert-Butyl-N-[3-(5-cyclohexyl-[1,3,4]oxadiazol-2-yl)-phenyl]-benzenesulphonamide] | 62.9 µM | good activity |  | 60.9 µM | good activity | 
15 | O=S(=O)(Nc1cccc(-c2nnc(C3CCCCC3)o2)c1)c1cc(Cl)cc(Cl)c1 [Compound 8c, 3,5-Dichloro-N-[3-(5-cyclohexyl-[1,3,4]oxadiazol-2-yl)-phenyl]-benzenesulphonamide] | ≥ 100 µM |  | better than all other compounds | ≥ 100 µM |  | 
